Lmaj promast: Leishmania major promastigote growth inhibition. Leishmania major promastigotes, resazurin fluorescence viability. inhibition, % at 10 µM. 200,000 tested, 9% active. AID 1063; in the data active = inhibition above about 50%;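 also: promastigotes grown with compound for 44 hours at 28 °C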
HSV augment: increases HSV replication in cells. HSV replication augmentation in cells, fold increase. maximum fold increase. 220,000 tested, 0.005% active; in the data active = maximum fold increase above about 1.5; inconclusive = no clear call, values can overlap the other calls; tested in PC3 cells
Dynein cargo inh: dynein cargo transport inhibition; 3617.4 mouse cells, GR-EGFP nuclear translocation imaging; test concentration mostly 20 µM; stimulated with dexamethasone, 1 µM; hits give low values; z-score, hits read low; 220,000 tested, 0.47% active; AID 1381;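 active = plate z-score of nuclear minus cytoplasmic receptor signal below a set negative limit, without overly bright fluorescence or cell loss, cut at about -3.5 in these data, passing the limit was not always enough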;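 also: z-score of nuclear minus cytoplasmic ring GR-EGFP intensity difference per well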
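Buffer or medium: tet-free, stripped-serum medium; reagent: dexamethasone at 1.0 µM final, 30 min; incubation: 48 h induction, 1 h compound, 30 min dex at 37 °C; measured by: formaldehyde fixation, Hoechst nuclear stain, 10x automated fluorescence imaging; read-out: nuclear-to-cytoplasmic GR-EGFP distribution per well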
bCat nuc transl: beta-catenin nuclear translocation modulation; AID 1665; HeLa beta-catenin nuclear translocation, immunofluorescence imaging; 190,000 tested, 0.3% active; nuclear translocation activity, % at 5 µM;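 active = nuclear translocation activity above 50% at 5 µM, with a well cell count of 50 or more; inconclusive = wells under 50 cells across six images, flagged as toxic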;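 also: per-cell ratio of nuclear to cytoplasmic median beta-catenin stain intensity; plate controls were DMSO negative control for no effect and GSK-3 inhibitor IX positive control for full effect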
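test system = HeLa cells, endogenous beta-catenin | dosing = single 5 µM dose plus 0.02–20 µM confirmation series | times = compound treatment 24 h, 37°C, 5% CO2 | technique = beta-catenin immunofluorescence imaging with DAPI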
MT stabilizer: microtubule stabilization, imaging screen; HeLa tubulin immunostaining HCS, 24 h; share of cells brighter than vehicle mean+2SD; % tubulin-high responders, % at 10 µM; 200,000 tested, 0.83% active; AID 2205;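 active = plate Z-score above 3 for both tubulin-high and condensed-nucleus cell shares, with cell loss under 80%, at 10 µM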;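 also: anti alpha tubulin signal scored within the nucleus-defined area of each cell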
Dynein inh conf: dynein cargo transport inhibition, confirmation | shares compounds with Dynein cargo inh | 3617.4 GR-EGFP nuclear translocation imaging, dexamethasone-induced | calls only at 20 µM | 1,000 tested, 69% active;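 active = inhibition of receptor movement into the nucleus at or above a set limit in both runs, with normal cell brightness and cell count; inconclusive = limit reached in only one run, brightness and count normal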;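 also: dexamethasone at 1 µM final in well for 30 min; nuclear minus cytoplasmic GR-EGFP mean intensity difference in channel 2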
* = called active by the depositor; i = inactive; ? = inconclusive; . = no result given; + = active, no number. Rows were chosen to be rich in hits. Some 8.9% of all compounds tested hit in one or more screens of this group.

SMILES | Lmaj promast | HSV augment | Dynein cargo inh | bCat nuc transl | MT stabilizer | Dynein inh conf
COc1cccc(/C=N/Nc2nc(-c3cccnc3)nc3ccccc23)c1 | . | i | -0.23 | 2 | . | .
C/C(=N\NC(=O)CC1N=C(Cc2ccccc2)NNC1=O)c1ccc(Br)cc1 (stereo unspecified) | . | i | -0.029 | 0 | . | .
CCCCCn1c(=NC(=O)c2ccco2)c(C(=O)OCC)cc2c(=O)n3ccccc3nc21 | 49 | . | -0.19 | -2 | 2 | .
Cc1cc2c(cc1C)NC(CC(=O)NCc1ccccc1)C(=O)N2 (stereo unspecified) | 4 | i | -3.7 | -2 | 3 | i
CC(NCC(O)COCCC12CC3CC(CC(C3)C1)C2)c1ccccc1 (stereo unspecified) | 100* | i | -5.2* | 6 | 61 | i
N#C/C(=C/c1ccc(N2CCCCC2)o1)C(=O)Nc1ccc(Cl)cc1 | -4 | ? | -10 | -1 | 2 | i
COc1ccc(Cn2nnnc2C(c2cc3ccc(OC)cc3[nH]c2=O)N2CCC(C)CC2)cc1 (stereo unspecified) | 16 | i | -0.16 | -3 | 3 | .
Cn1c(=O)c(NCCO)c2c3c(cccc31)C(=O)c1ccccc1-2 | 6 | . | -6.9* | . | 1 | +
O=C(O)CCC(=O)Nc1ccc(C(=O)OC2CCCCC2)cc1 | -1 | i | -0.62 | -1 | 5 | .
CN(C(=O)CCl)C1CCCc2ccccc21 (stereo unspecified) | 86* | i | -7.6* | 0 | 4 | +
CN(Cc1cccs1)CC(O)COCc1ccco1 (stereo unspecified) | -1 | i | 1.6 | 2 | 2 | .
COc1ccc(/C=N/Nc2ncnc3c2[nH]c2ccc(C)cc23)c(OC)c1OC | . | i | -0.37 | 0 | . | .
Cc1ccc(C2=NOC(=O)/C2=C\C=C\c2ccccc2)cc1 | 100* | i | -5.6* | 3 | 6 | +
COc1ccc(OC)c(C2C=C(c3ccc(C)c(C)c3)Nc3nnnn32)c1 (stereo unspecified) | . | i | . | 17 | . | .
C=CCNC(=O)C1CCN(c2ccc(S(=O)(=O)N3CCOCC3)cc2[N+](=O)[O-])CC1 | 1 | i | 1 | -4 | 2 | .
CCc1c(C#N)sc(C(N)=O)c1CC | . | i | 1.1 | 2 | . | .
COCCN(C(=O)CCl)C(C(=O)NC1CCCCC1)c1ccccc1C (stereo unspecified) | 99* | i | -4.4* | 2 | 8 | +
O=C(Nc1ccccc1)N1CCN2C(=O)c3ccccc3C12c1ccccc1 (stereo unspecified) | 32 | i | -0.46 | 1 | 2 | .
COc1cc(/C=C(/C(=O)c2cccs2)c2nc3ccccc3[nH]2)ccc1O | 100* | i | -4* | 4 | 13 | +
O=C(O)c1ccc(N/N=C/c2cccc3cccnc23)cc1 | . | i | -0.86 | -1 | . | .
CCCc1nc(SCC(=O)N2CCCc3ccccc32)c2c(=O)n(C)c(=O)n(C)c2n1 | 42 | i | -0.49 | 2 | 4 | .
Cn1ncc(S(=O)(=O)Cc2ccccc2)c(Cl)c1=O | . | i | -5.2* | -2 | . | +
CC1=NN(c2ccccc2)C(=O)/C1=C/C=C/c1ccccc1 | 100* | i | -5.8* | 0 | 3 | +
CCCS(=O)(=O)c1nnnn1-c1cccc(OC)c1 | 100* | i | -5.5* | 9 | 2 | +
Cc1ccc(NC(=O)Cn2nc(C)c([N+](=O)[O-])c2C)cc1C | 5 | i | 0.83 | 0 | 2 | .
SMILES | Lmaj promast | HSV augment | Dynein cargo inh | bCat nuc transl | MT stabilizer | Dynein inh conf
N#Cc1ccccc1/C=N/Nc1nc(-c2ccccc2)c2cc(Br)ccc2n1 | 11 | i | -0.54 | -2 | 1 | .
CCN1C/C(=C/c2cccc([N+](=O)[O-])c2)C(=O)/C(=C/c2cccc([N+](=O)[O-])c2)C1 | 100* | i | -4* | 13 | 42* | +
CC1(C)Oc2ccc(C(=O)N3CCCC3)cc2N(CC(=O)NCc2ccccc2)C1=O | -5 | i | 0.25 | -2 | 5 | .
Cc1ccc(-n2ncc(C#N)c2/N=C/N2CCOCC2)cc1 | -1 | i | -0.91 | . | 3 | .
O=C1[C@@H]2[C@@H]3C[C@@H]([C@H]4ON=C(c5ccc(Cl)cc5)[C@@H]34)[C@@H]2C(=O)N1c1ccc2c(c1)OCO2 | -7 | i | 0.38 | -4 | 7 | .
O=C(/C=C/c1cccc([N+](=O)[O-])c1)n1cnc2ccccc21 | -1 | i | -5.1* | 2 | 5 | +
COc1ccc(-c2nnc(Sc3nc4ccccc4o3)c3ccccc23)cc1 | 88* | i | -4.2* | -2 | 9 | +
Cc1ccc(-c2cn3nc(-c4ccccc4)c(-c4ccccc4)nc3n2)cc1 | . | i | -4.6 | -1 | . | +
Cn1c(=O)c(NCCc2ccccc2)c2c3c(cccc31)C(=O)c1ccccc1-2 | 8 | ? | -5.1* | -7 | 3 | +
Cc1ccc2[nH]c(=O)c(CN(CCCO)S(=O)(=O)c3c(C)ccc4nsnc34)cc2c1 | 34 | i | -5.9* | 0 | 3 | i
CC(=O)c1cccc(NC(=O)CN(c2ccc(F)cc2)S(C)(=O)=O)c1 | 7 | i | 0.064 | -1 | 6 | .
N#Cc1cc(-c2ccccc2)nc(Oc2ccc(Cl)cc2)n1 | 77* | i | -4.3* | -2 | 2 | +
N/C(=C\C(=O)c1cc(Cl)ccc1O)C(Cl)(Cl)Cl | . | i | -5* | 0 | . | +
CCOC(=O)C(CC)(CCC(=O)OC)c1csc(Nc2ccccc2O)n1 (stereo unspecified) | . | i | -0.84 | 2 | . | .
COc1ccc(N(CC(=O)NC2CCCC2)C(=O)Cn2nnc(-c3ccc(C)cc3)n2)cc1 | -3 | i | -0.88 | -2 | 2 | .
CCCn1c(O)c(N=Nc2ccc3ccccc3n2)c2ccccc21 | -7 | i | -1.5 | -1 | 4 | .
CC(/C=C/c1ccccc1)=N/NC(=O)CNC(=O)c1ccc2c(c1)OCO2 | -8 | . | -0.11 | . | 1 | .
COc1cc(C2Oc3ccccc3C=C2[N+](=O)[O-])cc(OC)c1OC (stereo unspecified) | . | i | -5.6* | 3 | . | +
COc1ccc(C(=O)CCN2CCN(c3ccccc3OC)CC2)cc1 | 16 | i | -4.4* | 0 | 3 | +
CCOC(=O)/C(=C\C=C1/Sc2cc(OCC)c(OCC)cc2N1CC)C(C)=O | 34 | . | -3.7 | 12 | 80 | i
CC(C)C[C@H](N)c1nnc(S(=O)(=O)Cc2cccc(F)c2)o1 | -5 | i | -4.9* | 2 | 6 | +
CCCCC(=O)Nc1ccc(C(=O)Nc2ccc(S(=O)(=O)N3CCCC3)cc2)cc1 | 4 | i | 0.1 | . | 3 | .
CC(C)(C)c1cnnn1-c1ccc(C(=O)CCl)cc1 | 69* | i | -4.1* | -1 | 3 | +
CCCCNc1c2c3c(cccc3n(C)c1=O)C(=O)c1ccccc1-2 | 6 | . | -5.1* | 2 | 27* | +
CCOC(=O)C1CCCN(C(=O)Cn2sc3nc(C)cc(C)c3c2=O)C1 (stereo unspecified) | -4 | i | -4.1* | -6 | 4 | ?
CCOC(=O)c1ccc(S(=O)(=O)N2CCN(C(=O)c3cc(=O)c4ccccc4o3)CC2)cc1 | 3 | i | 0.44 | -3 | 3 | .
